Experimental data taken from ChEMBL document CHEMBL5108039, “Piperazine tethered bergenin heterocyclic hybrids: design, synthesis, anticancer activity, and molecular docking studies” (RSC Med Chem, 2022).
Activity calls are given as the source filed them. No cut-off for these calls is given here.

Legend:
[1] = tested on: CAL-27; experiment: Induction of apoptosis in human CAL-27 cells assessed as downregulation of BcL-2 gene expression at 32 uM by qRT-PCR analysis; assay type: functional, cell-based
In short: (§1)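 CAL27 cells were treated with test compounds at several concentrations. Relative expression of vimentin, E-cad, Nanog, Oct-4, Bax and BcL-2 was measured by qRT-PCR against vehicle-treated control cells.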

[2] = tested on: SCC-9; experiment: Induction of apoptosis in human SCC-9 cells assessed as live cells at 16.2 uM incubated for 24 hrs by Annexin V-FITC/PI staining based flow cytometric analysis (reference value: 95.7 %); assay type: functional
[3] = tested on: CAL-27; experiment: Cell cycle arrest in human CAL-27 cells assessed as accumulation at G0/G1 phase at 32 uM incubated for 24 hrs by flow cytometry (reference value: 77.6 %); assay type: functional
[4] = tested on: SCC-9; experiment: Induction of apoptosis in human SCC-9 cells assessed as downregulation of Oct-4 gene expression at 16 uM by qRT-PCR analysis; assay type: functional, cell-based
[5] = tested on: A549; experiment: Cytotoxicity against human A549 cells assessed as cell growth inhibition; assay type: functional, cell-based
In short: (§2)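 Compounds were dissolved in sterile DMSO as 10 mg ml−1 stocks and tested in vitro for cytotoxicity in a cell-line panel, with DMSO (0.01%) as vehicle control and doxorubicin as standard. Mean IC50 values were reported, and the normal lung epithelial cells were tested up to 100 μM.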

[6] = tested on: CAL-27; experiment: Induction of apoptosis in human CAL-27 cells assessed as downregulation of BcL-2 gene expression at 16 uM by qRT-PCR analysis; assay type: functional, cell-based; in short: as §1
[7] = Cytotoxicity against human BEAS-2B cells assessed as cell growth inhibition; assay type: toxicity, cell-based; in short: as §2
[8] = tested on: SCC-9; experiment: Induction of apoptosis in human SCC-9 cells assessed as necrotic cells at 16.2 uM incubated for 24 hrs by Annexin V-FITC/PI staining based flow cytometric analysis (reference value: 0.1 %); assay type: functional
[9] = tested on: SCC-9; experiment: Induction of apoptosis in human SCC-9 cells assessed as downregulation of BcL-2 gene expression at 16 uM by qRT-PCR analysis; assay type: functional, cell-based
[10] = tested on: CAL-27; experiment: Induction of apoptosis in human CAL-27 cells assessed as early apoptotic cells at 32 uM incubated for 24 hrs by Annexin V-FITC/PI staining based flow cytometric analysis (reference value: 0.1 %); assay type: functional
In short: (§3)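 CAL27 cells were treated with vehicle, doxorubicin or test compounds at 10–63 μM, and apoptosis was assessed by annexin V–FITC/PI staining with flow cytometry. Cells were scored as live, early apoptotic, late apoptotic or necrotic. The vehicle was DMSO (0.01%).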

[11] = tested on: SCC-9; experiment: Cell cycle arrest in human SCC-9 cells assessed as accumulation at G2/M phase at 32.4 uM incubated for 24 hrs by flow cytometry (reference value: 14.2 %); assay type: functional
[12] = tested on: CAL-27; experiment: Induction of apoptosis in human CAL-27 cells assessed as live cells at 16 uM incubated for 24 hrs by Annexin V-FITC/PI staining based flow cytometric analysis (reference value: 99.8 %); assay type: functional; in short: as §3
[13] = tested on: CAL-27; experiment: Induction of apoptosis in human CAL-27 cells assessed as downregulation of vimentin gene expression at 16 uM by qRT-PCR analysis; assay type: functional, cell-based; in short: as §1
[14] = tested on: SCC-9; experiment: Cytotoxicity against human SCC-9 cells assessed as cell growth inhibition; assay type: functional, cell-based
In short: (§4)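 Compounds were dissolved in sterile DMSO as 10 mg ml−1 stocks and tested for in vitro growth inhibition of human cancer cell lines. Doxorubicin was the standard drug and DMSO (0.01%) the vehicle control. IC50 values are reported as means.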

[15] = tested on: CAL-27; experiment: Induction of apoptosis in human CAL-27 cells assessed as downregulation of vimentin gene expression at 32 uM by qRT-PCR analysis; assay type: functional, cell-based; in short: as §1
[16] = tested on: HCT-15; experiment: Cytotoxicity against human HCT-15 cells assessed as cell growth inhibition; assay type: functional, cell-based; in short: as §4
[17] = tested on: CAL-27; experiment: Induction of apoptosis in human CAL-27 cells assessed as downregulation of Nanog gene expression at 32 uM by qRT-PCR analysis; assay type: functional, cell-based; in short: as §1
[18] = tested on: SCC-9; experiment: Induction of apoptosis in human SCC-9 cells assessed as upregulation of E-cad gene expression at 16 uM by qRT-PCR analysis; assay type: functional, cell-based
[19] = tested on: CAL-27; experiment: Induction of apoptosis in human CAL-27 cells assessed as upregulation of Bax gene expression at 16 uM by qRT-PCR analysis; assay type: functional, cell-based
In short: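 CAL27 cells were treated with test agents at different concentrations. Relative mRNA levels of vimentin, E-cad, Nanog, Oct-4, Bax and Bcl-2 were then quantified by qRT-PCR as apoptosis, EMT and stemness markers.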

[20] = tested on: CAL-27; experiment: Induction of apoptosis in human CAL-27 cells assessed as late apoptotic cells at 16 uM incubated for 24 hrs by Annexin V-FITC/PI staining based flow cytometric analysis (reference value: 0.1 %); assay type: functional; in short: as §3
[21] = tested on: CAL-27; experiment: Induction of apoptosis in human CAL-27 cells assessed as necrotic cells at 16 uM incubated for 24 hrs by Annexin V-FITC/PI staining based flow cytometric analysis (reference value: 0.0 %); assay type: functional; in short: as §3
[22] = tested on: CAL-27; experiment: Induction of apoptosis in human CAL-27 cells assessed as necrotic cells at 32 uM incubated for 24 hrs by Annexin V-FITC/PI staining based flow cytometric analysis (reference value: 0.0 %); assay type: functional
[23] = tested on: CAL-27; experiment: Cell cycle arrest in human CAL-27 cells assessed as accumulation at G0/G1 phase at 16 uM incubated for 24 hrs by flow cytometry (reference value: 77.6 %); assay type: functional
[24] = tested on: SCC-9; experiment: Induction of apoptosis in human SCC-9 cells assessed as downregulation of vimentin gene expression at 16 uM by qRT-PCR analysis; assay type: functional, cell-based
[25] = tested on: SCC-9; experiment: Induction of apoptosis in human SCC-9 cells assessed as live cells at 32.4 uM incubated for 24 hrs by Annexin V-FITC/PI staining based flow cytometric analysis (reference value: 95.7 %); assay type: functional
[26] = tested on: SCC-9; experiment: Cell cycle arrest in human SCC-9 cells assessed as accumulation at S phase at 16.2 uM incubated for 24 hrs by flow cytometry (reference value: 14.4 %); assay type: functional
[27] = tested on: CAL-27; experiment: Induction of apoptosis in human CAL-27 cells assessed as live cells at 32 uM incubated for 24 hrs by Annexin V-FITC/PI staining based flow cytometric analysis (reference value: 99.8 %); assay type: functional; in short: as §3
[28] = tested on: CAL-27; experiment: Induction of apoptosis in human CAL-27 cells assessed as downregulation of Oct-4 gene expression at 16 uM by qRT-PCR analysis; assay type: functional, cell-based; in short: as §1
[29] = tested on: SCC-9; experiment: Induction of apoptosis in human SCC-9 cells assessed as downregulation of Nanog gene expression at 32 uM by qRT-PCR analysis; assay type: functional, cell-based
[30] = tested on: CAL-27; experiment: Cell cycle arrest in human CAL-27 cells assessed as accumulation at S phase at 16 uM incubated for 24 hrs by flow cytometry (reference value: 3.6 %); assay type: functional
[31] = tested on: CAL-27; experiment: Cell cycle arrest in human CAL-27 cells assessed as accumulation at S phase at 32 uM incubated for 24 hrs by flow cytometry (reference value: 3.6 %); assay type: functional
[32] = tested on: SCC-9; experiment: Induction of apoptosis in human SCC-9 cells assessed as downregulation of BcL-2 gene expression at 32 uM by qRT-PCR analysis; assay type: functional, cell-based
[33] = tested on: SCC-9; experiment: Induction of apoptosis in human SCC-9 cells assessed as early apoptotic cells at 32.4 uM incubated for 24 hrs by Annexin V-FITC/PI staining based flow cytometric analysis (reference value: 2.8 %); assay type: functional

COc1ccc(-c2csc(NC(=O)CN3CCN(Cc4c(O)c(OC)c(O)c5c4C(=O)OC4C5O[C@H](CO)[C@@H](O)[C@@H]4O)CC3)n2)cc1 (stereo partly drawn)
Activity [1]: Active
Activity [2]: 44.2%
Activity [3]: 87.1%
Activity [4]: Active
IC50 [5]: > 100 µM
Activity [6]: Active
IC50 [7]: > 100 µM
Activity [8]: 9.2%
Activity [9]: Active
Activity [10]: 2.8%
Activity [11]: 10.5%
Activity [12]: 94.5%
Activity [13]: Active
IC50 [14]: 32.4 µM
Activity [15]: Active
IC50 [16]: 70.5 µM
Activity [17]: Active
Activity [18]: Active
Activity [19]: Active
Activity [20]: 2%
Activity [21]: 0.9%
Activity [22]: 1.9%
Activity [23]: 85.5%
Activity [24]: Active
Activity [25]: 42.8%
Activity [26]: 16%
Activity [27]: 91%
Activity [28]: Active
Activity [29]: Active
Activity [30]: 2.1%
Activity [31]: 3.1%
Activity [32]: Active
Activity [33]: 5.9%
